Measurements from ChEMBL document CHEMBL4312029, “Structure-activity relationship studies and in vitro and in vivo anticancer activity of novel 3-aroyl-1,4-diarylpyrroles against solid tumors and hematological malignancies” (Eur J Med Chem, 2020).
Activity calls are given as the source filed them. The calls are words filed in the database; no cut-off is given here.

Tests used:
[1] = Cytotoxicity against human SK-N-BE cells assessed as reduction in cell viability incubated for 48 hrs by MTT assay; format: functional, cell-based
How it was run: (§1)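 Increasing concentrations applied to glioblastoma and neuroblastoma lines to give dose-response viability curves; cytotoxic IC50 from triplicate experiments. Incubation 48 h, except U343MG at 72 h.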

[2] = test system: T98G; assay: Cytotoxicity against human T98G cells assessed as reduction in cell viability incubated for 48 hrs by MTS assay; format: functional, cell-based; how it was run: as §1
[3] = test system: PBMC; assay: Cytotoxicity against human PBMC assessed as cell viability by MTT assay; format: cell-based
[4] = test system: KBM5; assay: Cytotoxicity against human KBM5 cells expressing IM- sensitive wild type Bcr/Abl assessed as reduction in cell viability incubated for 48 hrs by MTT assay; format: functional, cell-based; settings: KBM5, 48 h
[5] = Cytotoxicity against IM resistant human LAMA84-r cells assessed as reduction in cell viability incubated for 48 hrs by MTT assay; format: functional, cell-based
[6] = target: Tubulin (Homo sapiens) (UniProt P68371+Q9H4B7+P0DPH7+P68366+Q13509+Q71U36+P04350+Q3ZCM7+P07437+P68363+Q9BQE3+Q6PEY2+Q13885+Q9BVA1+Q9BUF5); assay: Inhibition of [3H]colchicine binding to tubulin (unknown origin) at 5 uM incubated for 10 mins by DEAE-cellulose filter method relative to control; format: protein-complex assay
[7] = species on record: Homo sapiens; assay: (§2) Cytotoxicity against human U343MG cells assessed as reduction in cell viability incubated for 72 hrs by MTS assay; format: functional, cell-based; how it was run: as §1
[8] = as §2; format: functional, cell-based; settings: U-343MG; how it was run: as §1
[9] = test system: KU812 cell line; assay: Cytotoxicity against human KU812 cells expressing IM- sensitive wild type Bcr/Abl assessed as reduction in cell viability incubated for 48 hrs by MTT assay; format: functional, cell-based; settings: KU812, 48 h
[10] = Cytotoxicity against human LAMA84-s cells expressing IM-sensitive wild type Bcr/Abl assessed as reduction in cell viability incubated for 48 hrs by MTT assay; format: functional, cell-based
[11] = test system: KBM5; assay: Cytotoxicity against human KBM5 cells expressing IM-resistant Bcr/Abl T315I mutant assessed as reduction in cell viability incubated for 48 hrs by MTT assay; format: functional, cell-based; settings: KBM5, 48 h
[12] = test system: SW-620; assay: Cytotoxicity against human SW620 cells assessed as reduction in cell viability incubated for 48 hrs by MTT assay; format: functional, cell-based; settings: for IC50: SW-620, 48 h
[13] = test system: HT-29; assay: Cytotoxicity against human HT-29 cells assessed as reduction in cell viability incubated for 48 hrs by MTT assay; format: functional, cell-based; settings: for IC50: HT-29, 48 h
[14] = target: Tubulin; assay: Inhibition of tubulin polymerization (unknown origin) incubated for 15 mins followed by GTP addition and measured for 20 mins by spectrophotometry; format: protein-complex assay, Homo sapiens
How it was run: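 Tubulin assembly assay with tubulin at 10 µM. IC50 for inhibition of polymerization; run in duplicate or triplicate.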

[15] = test system: HCT-116; assay: Cytotoxicity against human HCT116 cells assessed as reduction in cell viability incubated for 48 hrs by MTT assay; format: functional, cell-based; settings: for IC50: HCT-116, 48 h
[16] = test system: SW480; assay: Cytotoxicity against human SW480 cells assessed as reduction in cell viability incubated for 48 hrs by MTT assay; format: functional, cell-based; settings: for IC50: SW480, 48 h
[17] = test system: U-87 MG; assay: Cytotoxicity against human U87MG cells assessed as reduction in cell viability incubated for 48 hrs by MTS assay; format: functional, cell-based, U-87MG ATCC; settings: for inhibition: U-87MG ATCC; how it was run: as §1
[18] = test system: MCF7; assay: Cytotoxicity against human MCF7 cells assessed as reduction in cell growth incubated for 96 hrs by MTT assay; format: functional, cell-based; settings: MCF7, 96 h
How it was run: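 Growth inhibition of human breast carcinoma cells, reported as IC50; run in duplicate or triplicate.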

[19] = test system: T-24; assay: Cytotoxicity against human T24 cells assessed as reduction in cell viability incubated for 48 hrs by MTT assay; format: functional, cell-based; settings: T-24, 48 h
[20] = Cytotoxicity against human SK-N-BE(2)C cells assessed as reduction in cell viability incubated for 48 hrs by MTT assay; format: functional, cell-based; how it was run: as §1
[21] = test system: T-24; assay: Antitumor activity against human T24 cells xenografted in BALB/c nu/nu mouse assessed as reduction in tumor weight at 20 mg/kg, ip administered every 2 days for 40 days and measured on day 40; format: functional, organism-based
How it was run: (§3)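 T24 or ES-2 cells injected on the backs of nude mice; saline-treated control group. Mice euthanized on Day 40, tumors excised, and tumor volume and weight measured.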

[22] = test system: T-24; assay: Antitumor activity against human T24 cells xenografted in BALB/c nu/nu mouse assessed as reduction in CD31 expression in tumor tissue at 20 mg/kg, ip administered every 2 days for 40 days and measured on day 40 by immunofluorescence analysis; format: functional, organism-based
How it was run: (§4)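 Nude mice bearing back tumors from injected T24 or ES-2 cells, treated versus saline controls. Tumors collected on Day 40 and marker expression in tumor tissue assessed by immunofluorescence staining.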

[23] = test system: T-24; assay: Antitumor activity against human T24 cells xenografted in BALB/c nu/nu mouse assessed as reduction in tumor volume at 20 mg/kg, ip administered every 2 days for 40 days and measured on day 40; format: functional, organism-based; how it was run: as §3
[24] = test system: T-24; assay: Antitumor activity against human T24 cells xenografted in BALB/c nu/nu mouse assessed as reduction in Ki67 expression in tumor tissue at 20 mg/kg, […] days for 40 days and measured on day 40 by immunofluorescence analysis; format: functional, organism-based; how it was run: as §4
[25] = test system: Homo sapiens; assay: Antitumor activity against human ES2 cells xenografted in BALB/c nu/nu mouse assessed as increase in caspase 9 expression in tumor tissue at 20 mg/kg, ip administered every 2 days for 40 days and measured on day 40 by immunofluorescence analysis; format: functional, organism-based; how it was run: as §4
[26] = test system: Homo sapiens; assay: Antitumor activity against human ES2 cells xenografted in BALB/c nu/nu mouse assessed as reduction in Ki67 expression in tumor tissue at 20 mg/kg, ip administered every 2 days for 40 days and measured on day 40 by immunofluorescence analysis; format: functional, organism-based; how it was run: as §4
[27] = test system: T-24; assay: Antitumor activity against human T24 cells xenografted in BALB/c nu/nu mouse assessed as increase in caspase 3 expression in tumor tissue at 20 mg/kg, ip administered every 2 days for 40 days and measured on day 40 by immunofluorescence analysis; format: functional, organism-based; how it was run: as §4
[28] = test system: T-24; assay: Antitumor activity against human T24 cells xenografted in BALB/c nu/nu mouse assessed as reduction in Bcl2 expression in tumor tissue at 20 mg/kg, ip administered every 2 days for 40 days and measured on day 40 by immunofluorescence analysis; format: functional, organism-based; how it was run: as §4
[29] = test system: Homo sapiens; assay: Antitumor activity against human ES2 cells xenografted in BALB/c nu/nu mouse assessed as reduction in tumor volume at 20 mg/kg, ip administered every 2 days for 40 days and measured on day 40; format: functional, organism-based; how it was run: as §3
[30] = test system: Homo sapiens; assay: Antitumor activity against human ES2 cells xenografted in BALB/c nu/nu mouse assessed as reduction in CD31 expression in tumor tissue at 20 mg/kg, ip administered every 2 days for 40 days and measured on day 40 by immunofluorescence analysis; format: functional, organism-based; how it was run: as §4
[31] = test system: Homo sapiens; assay: Antitumor activity against human ES2 cells xenografted in BALB/c nu/nu mouse assessed as increase in Bax expression in tumor tissue at 20 mg/kg, ip administered every 2 days for 40 days and measured on day 40 by immunofluorescence analysis; format: functional, organism-based; how it was run: as §4
[32] = test system: T-24; assay: Antitumor activity against human T24 cells xenografted in BALB/c nu/numouse assessed as increase in Bax expression in tumor tissue at 20 mg/kg, ip administered every 2 days for 40 days and measured on day 40 by immunofluorescence analysis; format: functional, organism-based; how it was run: as §4
[33] = test system: Homo sapiens; assay: Antitumor activity against human ES2 cells xenografted in BALB/c nu/nu mouse assessed as reduction in tumor weight at 20 mg/kg, ip administered every 2 days for 40 days and measured on day 40; format: functional, organism-based; how it was run: as §3
[34] = test system: T-24; assay: Antitumor activity against human T24 cells xenografted in BALB/c nu/nu mouse assessed as increase in caspase 9 expression in tumor tissue at 20 mg/kg, ip administered every 2 days for 40 days and measured on day 40 by immunofluorescence analysis; format: functional, organism-based; how it was run: as §4
[35] = test system: Homo sapiens; assay: Antitumor activity against human ES2 cells xenografted in BALB/c nu/nu mouse assessed as increase in caspase 3 expression in tumor tissue at 20 mg/kg, ip administered every 2 days for 40 days and measured on day 40 by immunofluorescence analysis; format: functional, organism-based; how it was run: as §4
[36] = test system: Homo sapiens; assay: Antitumor activity against human ES2 cells xenografted in BALB/c nu/nu mouse assessed as reduction in Bcl2 expression in tumor tissue at 20 mg/kg, ip administered every 2 days for 40 days and measured on day 40 by immunofluorescence analysis; format: functional, organism-based; how it was run: as §4
[37] = test system: KBM5; assay: Induction of apoptotic cell death in human KBM5 cells expressing IM-resistant Bcr/Abl T315I mutant at 10 nM incubated for 48 hrs by Annexin V-staining based flow cytometry; format: functional
How it was run: (§5)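 KBM5-WT and KBM5-T315I cells exposed 48 h to 10 nM test compound alone or combined with 10 nM nilotinib (nilotinib alone as comparator). Apoptotic cells quantified by annexin V staining and flow cytometry; triplicate.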

[38] = test system: KBM5; assay: Induction of apoptotic cell death in human KBM5 cells expressing IM-sensitive wild type Bcr/Abl at 10 nM incubated for 48 hrs by Annexin V-staining based flow cytometry; format: functional; how it was run: as §5

Compound `COc1cc(C(=O)c2cn(-c3cccc(N)c3)cc2-c2ccccc2[N+](=O)[O-])cc(OC)c1OC` has an IC50 [1] of 0.311 µM, an Emax [2] of 26.7% and an IC50 [2] of 0.0346 to 0.035 µM. For the same compound, the inhibition [2] was “Dose-dependent effect”, the Activity [3] was “Non-Toxic” and the IC50 [4] was 0.015 µM. The IC50 [5] was 0.02 µM, the inhibition [6] was 82% and the inhibition [7] was “Dose-dependent effect”. It also gave an Emax [8] of 35.3%, an IC50 [8] of 0.03 to 0.0302 µM and an IC50 [9] of 0.016 µM. The IC50 [10] was 0.018 µM, the IC50 [11] was 0.021 µM and the inhibition [12] was “Dose-dependent effect”. For the same compound, the IC50 [12] was 0.038 µM, the inhibition [13] was “Dose-dependent effect” and the IC50 [13] was 0.051 µM. The IC50 [14] was 0.71 µM, the inhibition [15] was “Dose-dependent effect” and the IC50 [15] was 0.044 µM. For the same compound, the inhibition [16] was “Dose-dependent effect”, the IC50 [16] was 0.164 µM and the Emax [17] was 32.4%. For the same compound, the IC50 [17] was 0.0299 to 0.03 µM, the inhibition [17] was “Dose-dependent effect” and the IC50 [18] was 0.014 µM. For the same compound, the IC50 [19] was 0.012 µM and the IC50 [20] was 0.132 µM.
With `COc1cc(C(=O)c2cn(-c3cccc(N)c3)cc2-c2ccc(N)cc2)cc(OC)c1OC` the inhibition [21] was “Active”, the IC50 [1] was 0.221 µM and the inhibition [22] was “Active”. The Emax [2] was 41.3%, the IC50 [2] was 0.0366 to 0.037 µM and the inhibition [2] was “Dose-dependent effect”. The inhibition [23] was “Active”, the inhibition [24] was “Active” and the Activity [25] was “Active”. The inhibition [26] was “Active”, the Activity [27] was “Active” and the inhibition [28] was “Active”. For the same compound, the inhibition [29] was “Active”, the Activity [3] was “Non-Toxic” and the IC50 [4] was 0.014 µM. The IC50 [5] was 0.012 µM, the inhibition [6] was 92% and the inhibition [30] was “Active”. For the same compound, the inhibition [7] was “Dose-dependent effect”, the Emax [8] was 36.3% and the IC50 [8] was 0.0119 to 0.012 µM. For the same compound, the Activity [31] was “Active”, the IC50 [9] was 0.008 µM and the Activity [32] was “Active”. For the same compound, the IC50 [10] was 0.01 µM, the IC50 [11] was 0.016 µM and the inhibition [12] was “Dose-dependent effect”. The IC50 [12] was 0.028 µM, the inhibition [13] was “Dose-dependent effect” and the IC50 [13] was 0.051 µM. The IC50 [14] was 0.47 µM, the inhibition [15] was “Dose-dependent effect” and the IC50 [15] was 0.027 µM. The inhibition [16] was “Dose-dependent effect”, the IC50 [16] was 0.048 µM and the inhibition [33] was “Active”. For the same compound, the Emax [17] was 32%, the IC50 [17] was 0.0309 to 0.031 µM and the inhibition [17] was “Dose-dependent effect”. The IC50 [18] was 0.014 µM, the Activity [34] was “Active” and the Activity [35] was “Active”. The inhibition [36] was “Active”, the IC50 [19] was 0.012 µM and the IC50 [20] was 0.056 µM.
In the case of `Cc1cn(-c2cc(NC(=O)c3ccc(C)c(Nc4nccc(-c5cccnc5)n4)c3)cc(C(F)(F)F)c2)cn1` [NILOTINIB], the IC50 [4] is reported as 0.012 µM, the IC50 [5] is reported as 0.126 µM and the Activity [37] is reported as “Active”. It also gave an IC50 [9] of 0.01 µM, an IC50 [10] of 0.011 µM and an IC50 [11] of 2.42 µM. For the same compound, the Activity [38] was “Active”.
